Results from ChEMBL document CHEMBL4196072, “Marliolide inhibits skin carcinogenesis by activating NRF2/ARE to induce heme oxygenase-1” (Eur J Med Chem, 2018).
Values belong to the compound of their own block, whether it stands above or below them. Calls of active or inactive are those of the source. No cut-off for these calls is given here.

How the values were obtained:
[1] = target: Kelch-like ECH-associated protein 1 (Homo sapiens) (UniProt Q14145); assay: Binding affinity to Keap1 in human HaCaT cells assessed as induction of NRF2/ARE activation-mediated HO1 expression at 10 uM after 6 to 24 hrs by Western blot analysis; type: cell-based
Sequence of Kelch-like ECH-associated protein 1 (Homo sapiens) (Q14145 whole entry): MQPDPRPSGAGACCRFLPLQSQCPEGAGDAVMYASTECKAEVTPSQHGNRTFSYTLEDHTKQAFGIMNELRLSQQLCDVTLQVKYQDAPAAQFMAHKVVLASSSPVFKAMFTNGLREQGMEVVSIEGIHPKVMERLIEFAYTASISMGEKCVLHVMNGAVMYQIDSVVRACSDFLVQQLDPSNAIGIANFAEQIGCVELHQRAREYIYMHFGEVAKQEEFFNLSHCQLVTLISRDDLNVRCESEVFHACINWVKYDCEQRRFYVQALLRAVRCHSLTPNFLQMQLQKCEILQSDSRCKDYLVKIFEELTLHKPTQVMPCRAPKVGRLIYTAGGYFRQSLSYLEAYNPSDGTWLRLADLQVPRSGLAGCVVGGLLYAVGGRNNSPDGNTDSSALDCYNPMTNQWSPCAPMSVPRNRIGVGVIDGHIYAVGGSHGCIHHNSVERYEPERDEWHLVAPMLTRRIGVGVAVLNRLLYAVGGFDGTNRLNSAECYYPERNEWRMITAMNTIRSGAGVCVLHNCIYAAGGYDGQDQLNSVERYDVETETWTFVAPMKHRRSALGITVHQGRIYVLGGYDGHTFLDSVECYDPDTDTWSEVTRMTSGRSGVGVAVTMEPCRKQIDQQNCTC
Procedure, shortened: (§1)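 HaCaT cells were grown in RPMI with 10% FBS and Pen/Strep and treated with agent from DMSO stock (1/1000 dilution), across concentrations for 24 h or over a time course. Cells were lysed in RIPA buffer and protein was measured by BCA. Equal amounts were separated by SDS-PAGE, blotted to PVDF, blocked in 5% milk/PBST, probed overnight at 4°C with HO-1 or NRF2 antibody, and detected by ECL. Actin served as loading control.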

Mus musculus [2] = assay: Anti-carcinogenic effect in hairless mouse assessed as inhibition of incidence of DMBA/TPA-induced papilloma formation at 10 umol administered topically 3 times per week up to 10 weeks with TPA starting from 1 week post DMBA treatment; type: functional, organism-based
Procedure, shortened: (§2)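 Male hairless mice (6 weeks old at purchase, acclimated one week) received a single topical dose of DMBA (2 µmole) or acetone vehicle in week 1. From week 2, the back was treated with TPA (10 nmole) alone or with test agent (10 µmole), three times per week. Papillomas were counted manually at the end of each week. At sacrifice, skin was formalin-fixed, paraffin-embedded and H/E-stained for phase-contrast imaging.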

Mus musculus [3] = assay: Anti-carcinogenic effect in hairless mouse assessed as inhibition of number of DMBA/TPA-induced papilloma formation at 10 umol administered topically 3 times per week up to 10 weeks with TPA starting from 1 week post DMBA treatment; type: functional, organism-based; procedure, shortened: as §2
[4] = target: Kelch-like ECH-associated protein 1 (Homo sapiens) (UniProt Q14145); assay: Binding affinity to Keap1 in human HaCaT cells assessed as induction of NRF2/ARE activation-mediated HO1 expression at 10 uM by Western blot analysis; type: cell-based; conditions: TDE = time-dependent effect; procedure, shortened: as §1
HaCaT [5] = assay: Cytotoxicity against human HaCaT cells assessed as reduction in cell viability at 10 uM after 24 hrs by MTT method; type: cell-based
Procedure, shortened: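 HaCaT cells were seeded at 30,000 per well and exposed to agent at 10 µM for 24 h. After a PBS wash, cells were incubated with MTT (5 mg/ml) for 4 h, lysed in DMSO, and absorbance was read at 560 nm.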

Mus musculus [6] = assay: Downregulation of 8-OH-G expression in skin lysates of DMBA/TPA-induced mouse skin carcinogenesis model at 10 umol administered topically 3 times per week up to 10 weeks with TPA starting from 1 week post DMBA treatment by immunofluorescence microscopic method; type: functional, organism-based; conditions: Zone of skin, Lysate
Procedure, shortened: (§3)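 Skin came from the two-stage DMBA/TPA model in hairless mice: DMBA 2 µmole once topically, then TPA 10 nmole ± agent 10 µmole three times weekly. At sacrifice, skin was formalin-fixed and paraffin-embedded. Sections were incubated overnight at 4°C with 8-OH-G or 4-HNE primary antibody, then probed with FITC-conjugated secondary antibody for fluorescence imaging.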

HaCaT [7] = assay: Cell cycle arrest in human HaCaT cells assessed as accumulation at G1/S phase at 10 uM after 24 hrs by propidium iodide staining based flow cytometry
Procedure, shortened: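 HaCaT cells were exposed to agent for 24 h, with etoposide as positive control. Cells (1x10⁶ per group) were fixed in PBS/70% EtOH (3:7), washed, stained with propidium iodide (20 µg/ml), and G1/S distribution was measured by flow cytometry.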

HaCaT [8] = assay: Cytotoxicity against human HaCaT cells assessed as reduction in cell viability by measuring morphological changes at 10 uM after 24 hrs by phase contrast microscopic method; type: cell-based
Procedure, shortened: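 HaCaT cells were exposed to agent or etoposide, and gross cell morphology was examined by phase-contrast microscopy.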

Mus musculus [9] = assay: Upregulation of GCLC expression in skin lysates of mouse at 10 umole applied topically up to 24 hrs by Western blot analysis; type: functional, organism-based; conditions: Zone of skin, Lysate
[10] = target: Kelch-like ECH-associated protein 1 (Homo sapiens) (UniProt Q14145); assay: Binding affinity to Keap1 in human HaCaT cells assessed as activation of NRF2 by measuring nuclear translocation of NRF2 at 10 uM after 6 to 12 hrs by immunofluorescence assay; type: cell-based
Procedure, shortened: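 Confluent HaCaT cells on glass were exposed to agent for 6 h and 12 h, blocked with 1% BSA for 30 min, and fixed with paraformaldehyde. They were incubated overnight at 4°C with NRF2 antibody, then with FITC-conjugated secondary antibody, and imaged by confocal microscopy.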

Mus musculus [11] = assay: Upregulation of HO-1 expression in skin lysates of mouse at 10 umole applied topically up to 24 hrs by Western blot analysis; type: functional, organism-based; conditions: Zone of skin, Lysate
[12] = target: Kelch-like ECH-associated protein 1 (Mus musculus) (UniProt Q9Z2X8); assay: Binding affinity to Keap1 in NRF2+/+ MEF assessed as induction of NRF2/ARE activation-mediated HO1 expression at 10 uM up to 8 hrs by RT-PCR method; type: cell-based
Sequence of Kelch-like ECH-associated protein 1 (Mus musculus) (Q9Z2X8 whole entry): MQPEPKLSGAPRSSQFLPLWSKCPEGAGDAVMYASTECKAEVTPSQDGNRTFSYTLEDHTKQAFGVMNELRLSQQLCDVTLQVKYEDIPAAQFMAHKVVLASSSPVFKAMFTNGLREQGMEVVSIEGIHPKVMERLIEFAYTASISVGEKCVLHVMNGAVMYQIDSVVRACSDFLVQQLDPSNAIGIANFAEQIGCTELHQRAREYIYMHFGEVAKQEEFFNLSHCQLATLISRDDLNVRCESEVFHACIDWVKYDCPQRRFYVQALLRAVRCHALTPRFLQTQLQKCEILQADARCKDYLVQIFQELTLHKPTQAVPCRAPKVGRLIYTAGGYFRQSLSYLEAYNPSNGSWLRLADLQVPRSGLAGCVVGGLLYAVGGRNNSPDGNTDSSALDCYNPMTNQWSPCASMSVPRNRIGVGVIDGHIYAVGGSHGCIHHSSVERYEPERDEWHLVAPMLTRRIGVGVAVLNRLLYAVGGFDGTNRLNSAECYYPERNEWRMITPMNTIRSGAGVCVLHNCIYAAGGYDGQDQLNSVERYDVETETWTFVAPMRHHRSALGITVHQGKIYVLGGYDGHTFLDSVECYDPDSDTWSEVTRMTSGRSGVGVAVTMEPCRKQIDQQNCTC

[13] = target: Kelch-like ECH-associated protein 1 (Mus musculus) (UniProt Q9Z2X8); assay: Binding affinity to Keap1 in NRF2+/+ MEF assessed as induction of NRF2/ARE activation-mediated HO1 expression at 10 uM after 24 hrs by Western blot analysis; type: cell-based
[14] = target: Kelch-like ECH-associated protein 1 (Mus musculus) (UniProt Q9Z2X8); assay: Binding affinity to Keap1 in NRF2-/- MEF assessed as induction of NRF2/ARE activation-mediated HO1 expression at 10 uM up to 8 hrs by RT-PCR method; type: cell-based
HaCaT [15] = assay: Induction of apoptosis in human HaCaT cells assessed as increase in cleaved caspase-3 protein expression at 10 uM after 6 to 24 hrs by Western blot analysis; type: cell-based
Procedure, shortened: (§4)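 HaCaT cells were exposed to agent or etoposide for various times. RIPA lysates were analysed by SDS-PAGE and Western blot with cleaved caspase-3 and cleaved PARP antibodies, with ECL detection and actin as loading control.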

[16] = target: Kelch-like ECH-associated protein 1 (Mus musculus) (UniProt Q9Z2X8); assay: Binding affinity to Keap1 in NRF2-/- MEF assessed as induction of HO1 expression at 10 uM after 24 hrs by Western blot analysis; type: cell-based
Mus musculus [17] = assay: Anti-carcinogenic effect in hairless mouse assessed as inhibition of DMBA/TPA-induced papilloma growth at 10 umol administered topically 3 times per week up to 10 weeks with TPA starting from 1 week post DMBA treatment by hematoxylin/eosin staining based phase-contrast microscopic method; type: functional, organism-based; procedure, shortened: as §2
Mus musculus [18] = assay: Upregulation of NRF2 expression in skin lysates of mouse at 10 umole applied topically up to 24 hrs by Western blot analysis; type: functional, organism-based; conditions: Zone of skin, Lysate
HaCaT [19] = assay: Induction of apoptosis in human HaCaT cells assessed as increase in cleaved PARP protein expression at 10 uM after 6 to 24 hrs by Western blot analysis; type: cell-based; procedure, shortened: as §4
[20] = target: Kelch-like ECH-associated protein 1 (Homo sapiens) (UniProt Q14145); assay: Binding affinity to Keap1 in human HaCaT cells assessed as induction of NRF2/ARE activation-mediated HO1 expression at 1 to 10 uM after 24 hrs by Western blot analysis; type: cell-based; procedure, shortened: as §1
Mus musculus [21] = assay: Downregulation of 4-HNE expression in skin lysates of DMBA/TPA-induced mouse skin carcinogenesis model at 10 umol administered topically 3 times per week up to 10 weeks with TPA starting from 1 week post DMBA treatment by immunofluorescence microscopic method; type: functional, organism-based; conditions: Zone of skin, Lysate; procedure, shortened: as §3
[22] = target: Kelch-like ECH-associated protein 1 (Homo sapiens) (UniProt Q14145); assay: Binding affinity to Keap1 in human HaCaT cells assessed as induction of NRF2/ARE activation-mediated HO1 mRNA expression at 10 uM RT-PCR method; type: cell-based; conditions: TDE = time-dependent effect
Procedure, shortened: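 HaCaT cells were treated at 10 µM (DMSO, 1/1000) for 4, 8 and 12 h. Total RNA was analysed by SYBR real-time RT-PCR with HO-1-specific primers. Cycling was 95 °C for 5 min; 40 cycles of 95 °C 10 s, 59 °C 10 s, 72 °C 20 s; then 95 °C 10 s.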

[23] = target: T1, Nuclear factor erythroid 2-related factor 2 (Homo sapiens) (UniProt Q16236); assay: Binding affinity to NRF2 in human HaCaT cells at 10 nmol by immunoprecipitation assay; type: cell-based
T1 sequence (whole entry): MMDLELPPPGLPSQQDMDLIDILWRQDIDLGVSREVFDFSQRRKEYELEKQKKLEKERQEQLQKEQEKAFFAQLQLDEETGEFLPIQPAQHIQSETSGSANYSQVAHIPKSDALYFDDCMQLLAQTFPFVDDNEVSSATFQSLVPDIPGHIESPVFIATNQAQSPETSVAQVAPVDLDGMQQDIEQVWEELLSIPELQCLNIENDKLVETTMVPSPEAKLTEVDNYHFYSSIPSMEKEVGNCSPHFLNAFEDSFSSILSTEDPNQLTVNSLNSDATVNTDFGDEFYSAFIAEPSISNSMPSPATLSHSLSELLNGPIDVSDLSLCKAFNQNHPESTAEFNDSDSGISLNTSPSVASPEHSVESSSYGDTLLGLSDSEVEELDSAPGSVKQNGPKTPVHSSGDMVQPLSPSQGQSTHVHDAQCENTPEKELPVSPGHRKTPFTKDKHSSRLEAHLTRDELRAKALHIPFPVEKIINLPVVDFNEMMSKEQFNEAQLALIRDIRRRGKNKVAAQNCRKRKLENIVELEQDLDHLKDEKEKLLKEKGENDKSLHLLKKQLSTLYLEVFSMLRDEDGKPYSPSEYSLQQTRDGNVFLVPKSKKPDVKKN
Procedure, shortened: (§5)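 Lysate (800 µg) from confluent HaCaT cells in RIPA buffer was mixed with biotin or biotinylated agent (10 nmole each). Pull-down was done with streptavidin-agarose beads overnight at 4°C. Beads were washed in ice-cold PBS, and bound KEAP1 and NRF2 were detected by Western blot.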

[24] = target: Kelch-like ECH-associated protein 1 (Homo sapiens) (UniProt Q14145); assay: Binding affinity to Keap1 in human HaCaT cells at 10 nmol by immunoprecipitation assay; type: cell-based; procedure, shortened: as §5

Compound: CCCCCCCCCCCCC/C=C1\C(=O)O[C@@H](C)[C@H]1O
- Activity [1]: Active

Compound: CCCCCCCCCCCCC/C=C1/C(=O)O[C@@H](C)[C@H]1O
- inhibition (Mus musculus [2]): Active
- inhibition (Mus musculus [3]): Active
- Activity [4]: Tde
- Activity (HaCaT [5]): Non-Toxic
- Activity (Mus musculus [6]): Active
- Activity (HaCaT [7]): Non-Toxic
- Activity (HaCaT [8]): Non-Toxic
- Activity (Mus musculus [9]): Active
- Activity [10]: Active
- Activity (Mus musculus [11]): Active
- Activity [12]: Active
- Activity [13]: Active
- Activity [14]: inactive
- Activity (HaCaT [15]): Non-Toxic
- Activity [16]: inactive
- inhibition (Mus musculus [17]): Active
- Activity (Mus musculus [18]): Active
- Activity (HaCaT [19]): Non-Toxic
- Activity [20]: Active
- Activity (Mus musculus [21]): Active

Compound: CCCCCCCCCCCC/C=C1/C(=O)O[C@@H](C)[C@H]1O
- Activity (HaCaT [5]): Non-Toxic
- Activity [22]: Tde
- Activity (Mus musculus [9]): Active
- Activity (Mus musculus [11]): Active
- Activity [1]: Active
- Activity (Mus musculus [18]): Active

Compound: CCCCCCCCCCCCCC[C@@H]1C[C@H](O)OC1=O
- Activity [1]: inactive

Compound: CCCCCCCCCCCCC/C=C1\C[C@H](C)OC1=O
- Activity [1]: inactive

Compound: CCCCCCCCCCCCC/C=C1/C(=O)O[C@@H](C)[C@H]1OC(=O)CC(C)C
- Activity [1]: inactive

Compound: C[C@@H]1OC(=O)/C(=C/CCCCCCCCCCCCNC(=O)CCCC[C@@H]2SC[C@@H]3NC(=O)N[C@@H]32)[C@@H]1O
- Activity [23]: inactive
- Activity [24]: Active

Compound: CCCCCCCCCCCCCC[C@H]1C(=O)O[C@@H](O)[C@H]1O
- Activity [1]: inactive

Compound: CCCCCCCCCCCCC/C=C1/C(=O)O[C@@H](C)[C@@H]1O
- Activity [1]: Active

More lines, main results first:

- Activity [1]: inactive
Compound: CCCCC/C=C1/C(=O)O[C@@H](C)[C@H]1O

- Activity [1]: inactive
Compound: CCC/C=C1/C(=O)O[C@@H](C)[C@H]1O

- Activity [22]: Tde
- Activity [1]: Active
Compound: CCCCCCCCC/C=C1/C(=O)O[C@@H](C)[C@H]1O
- Activity (HaCaT [5]): Non-Toxic

- Activity [22]: Tde
- Activity [1]: Active
Compound: CCCCCCCCCC/C=C1/C(=O)O[C@@H](C)[C@H]1O
- Activity (HaCaT [5]): Non-Toxic

- Activity [22]: Tde
- Activity [1]: Active
Compound: CCCCCCCCCCC/C=C1/C(=O)O[C@@H](C)[C@H]1O
- Activity (HaCaT [5]): Non-Toxic
